Test results from ChEMBL document CHEMBL1137753, “Insecticidal heterolignans--tubuline polymerization inhibitors with activity against chewing pests” (Bioorg Med Chem, 2009).
Activity calls are given as the source filed them. Unless noted, no cut-off for these calls is given here.

What was measured:
Sf9 [1] = assay: Cytotoxicity against Spodoptera frugiperda Sf9 cells assessed as chromatin condensation at >10 ppm after 48 hrs by fluorescence microscopy; format: functional, cell-based
Outline: (§1)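 Sf9 cells seeded in 8-well slide chambers the day before, then exposed to compound for 48 h. After two PBS washes, cells were fixed in ice-cold methanol for 10 min on ice, given two short acetone washes, rehydrated in PBS and stained with Dapi (2 µM) for 30 min. Chromatin condensation/fragmentation scored by fluorescence microscopy with a x40 objective.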

CHO [2] = assay: Cytotoxicity against CHO cells assessed as chromatin condensation after 24 hrs by fluorescence microscopy; format: cell-based, Cricetulus griseus; conditions: chinese hamster
CHO [3] = assay: Cytotoxicity against CHO cells assessed as chromatin condensation after 48 hrs by fluorescence microscopy; format: cell-based, Cricetulus griseus; conditions: chinese hamster
Outline: (§2)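 Sf9 or CHO cells were seeded in chamber slides the day before treatment and exposed to compound for 48 h. They were then PBS-washed, fixed in ice-cold methanol for 10 min on ice, and rinsed with acetone. After rehydration in PBS, cells were stained with 2 µM DAPI for 30 min. Nuclei were examined by fluorescence microscopy (×40) for chromatin condensation or fragmentation.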

Phaedon cochleariae [4] = assay: Insecticidal activity against Phaedon cochleariae larvae in disk of Chinese cabbage leaf at 20 g/ha treated as spray; format: functional, organism-based
Outline: (§3)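 This was sprayed on Chinese cabbage leaf disks. Once dry, disks were infested with mustard beetle larvae and mortality was scored after a set time. "+" denotes ≥80% larvae killed; n.a. denotes none killed.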

Spodoptera frugiperda [5] = assay: Insecticidal activity against Spodoptera frugiperda larvae in disk of maize leaf at 20 g/ha treated as spray; format: functional, organism-based
Outline: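 Maize leaf disks (Zea mays) were sprayed, allowed to dry, then populated with S. frugiperda larvae. Mortality was scored after the desired time; '+' means at least 80% of larvae killed, 'n.a.' means none killed.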

Spodoptera frugiperda [6] = assay: Insecticidal activity against Spodoptera frugiperda larvae in disk of maize leaf at 4 g/ha treated as spray; format: functional, organism-based
Outline: (§4)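 The same acetone/DMF/emulsifier formulation, diluted in emulsifier-containing water, was sprayed onto maize leaf disks. Dried disks were infested with fall armyworm larvae and mortality was assessed after a set time. "+" denotes ≥80% larvae killed; n.a. denotes no larvae killed.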

Sf9 [7] = assay: Cytotoxicity against Spodoptera frugiperda Sf9 cells assessed as chromatin condensation at 0.14 ppm after 48 hrs by fluorescence microscopy; format: functional, cell-based; outline: as §1
Bos taurus = species on record: Bos taurus; assay: Inhibition of bovine tubulin polymerization
Outline: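 Tubulin (>99% pure, 300 µg/sample) was suspended at 4 °C in G-PEM buffer (80 mM PIPES, 2 mM MgCl2, 0.5 mM EGTA, 1.0 mM GTP, pH 6.9) plus 5% glycerol, with or without compound. Colchicine and taxol served as standards. Polymerization at 37 °C was followed as absorbance at 340 nm every 1 min for up to 60 min.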

Phaedon cochleariae [8] = assay: Insecticidal activity against Phaedon cochleariae larvae in disk of Chinese cabbage leaf treated as spray; format: functional, organism-based
Spodoptera frugiperda [9] = assay: Insecticidal activity against Spodoptera frugiperda larvae in disk of maize leaf treated as spray; format: functional, organism-based
Sf9 [10] = assay: Cytotoxicity against Spodoptera frugiperda Sf9 cells assessed as chromatin condensation at 10 ppm after 48 hrs by fluorescence microscopy; format: functional, cell-based; outline: as §2
Phaedon cochleariae [11] = assay: Insecticidal activity against Phaedon cochleariae larvae in disk of Chinese cabbage leaf at 500 g/ha treated as spray; format: functional, organism-based; outline: as §3
Spodoptera frugiperda [12] = assay: Insecticidal activity against Spodoptera frugiperda larvae in disk of maize leaf at 500 g/ha treated as spray; format: functional, organism-based; outline: as §4
Sf9 [13] = assay: Cytotoxicity against Spodoptera frugiperda Sf9 cells assessed as chromatin condensation at 1 ppm after 48 hrs by fluorescence microscopy; format: functional, cell-based; outline: as §2
Phaedon cochleariae [14] = assay: Insecticidal activity against Phaedon cochleariae larvae in disk of Chinese cabbage leaf at 4 g/ha treated as spray; format: functional, organism-based; outline: as §3

Row | Compound | Activity (CHO [2]) | Activity (CHO [3]) | Activity (Phaedon cochleariae [11]) | Activity (Spodoptera frugiperda [12]) | also measured
1 | COc1cc(OC)cc([C@@H]2C3=C(COC3=O)Nc3cc(OC)ccc32)c1 | Toxic | Toxic | – | – | Activity (Sf9 [1]): Active
2 | COc1cc(OC)cc(C2C3=C(COC3=O)Nc3cc4c(cc32)OCO4)c1 (centres undefined) | – | – | – | – | Activity (Phaedon cochleariae [4]): Active; Activity (Spodoptera frugiperda [5]): Active
3 | COc1cc(OC)cc(C2C3=C(COC3=O)Nc3c2ccc(OC)c3OC)c1 (centres undefined) | Toxic | Toxic | – | – | Activity (Phaedon cochleariae [4]): Active; Activity (Spodoptera frugiperda [6]): Active; Activity (Sf9 [7]): Active; inhibition (Bos taurus): Active
4 | O=C1OCC2=C1C(c1ccccc1Cl)c1cc3c(cc1N2)OCO3 (centres undefined) | Toxic | Toxic | – | – | Activity (Phaedon cochleariae [8]): inactive; Activity (Spodoptera frugiperda [9]): inactive; Activity (Sf9 [10]): Active
5 | COc1cc(OC)cc(C2C3=C(COC3=O)Nc3cc(OC)c(OC)cc32)c1 (centres undefined) | Toxic | Toxic | Active | Active | Activity (Sf9 [13]): Active
6 | CCN1C2=C(C(=O)OC2)C(c2cc(OC)cc(OC)c2)c2cc3c(cc21)OCO3 (centres undefined) | Toxic | Toxic | Active | Active | Activity (Sf9 [13]): Active
7 | COc1cc(OC)cc(C2C3=C(COC3=O)Nc3c(OC)cc(OC)cc32)c1 (centres undefined) | – | – | – | Active | Activity (Phaedon cochleariae [14]): Active
8 | COc1ccc2c(c1)NC1=C(C(=O)OC1)C2c1cc(OC)c(OC)c(OC)c1 (centres undefined) | – | – | Active | – | Activity (Spodoptera frugiperda [5]): Active
9 | COc1cc2c(c(OC)c1OC)-c1ccc(OC)c(=O)cc1[C@@H](NC(C)=O)CC2 [COLCHICINE] | Toxic | Toxic | – | – | Activity (Sf9 [7]): Active; inhibition (Bos taurus): Active
